Assay results published in ChEMBL document CHEMBL2163220 (J Med Chem, 2012).
Where a chain is given by its changes, count along the chain named. Calls of active or inactive are those of the source. The rule behind the calls is not given here.

Tests used:
[1] = biological target: T1, Androgen receptor (Homo sapiens) (UniProt P10275); assay: Antagonist activity at androgen receptor in human LNCaP cells assessed as increase in Maspin expression incubated for 24 hrs in presence of DHT by RT-PCR
T1 sequence (whole entry): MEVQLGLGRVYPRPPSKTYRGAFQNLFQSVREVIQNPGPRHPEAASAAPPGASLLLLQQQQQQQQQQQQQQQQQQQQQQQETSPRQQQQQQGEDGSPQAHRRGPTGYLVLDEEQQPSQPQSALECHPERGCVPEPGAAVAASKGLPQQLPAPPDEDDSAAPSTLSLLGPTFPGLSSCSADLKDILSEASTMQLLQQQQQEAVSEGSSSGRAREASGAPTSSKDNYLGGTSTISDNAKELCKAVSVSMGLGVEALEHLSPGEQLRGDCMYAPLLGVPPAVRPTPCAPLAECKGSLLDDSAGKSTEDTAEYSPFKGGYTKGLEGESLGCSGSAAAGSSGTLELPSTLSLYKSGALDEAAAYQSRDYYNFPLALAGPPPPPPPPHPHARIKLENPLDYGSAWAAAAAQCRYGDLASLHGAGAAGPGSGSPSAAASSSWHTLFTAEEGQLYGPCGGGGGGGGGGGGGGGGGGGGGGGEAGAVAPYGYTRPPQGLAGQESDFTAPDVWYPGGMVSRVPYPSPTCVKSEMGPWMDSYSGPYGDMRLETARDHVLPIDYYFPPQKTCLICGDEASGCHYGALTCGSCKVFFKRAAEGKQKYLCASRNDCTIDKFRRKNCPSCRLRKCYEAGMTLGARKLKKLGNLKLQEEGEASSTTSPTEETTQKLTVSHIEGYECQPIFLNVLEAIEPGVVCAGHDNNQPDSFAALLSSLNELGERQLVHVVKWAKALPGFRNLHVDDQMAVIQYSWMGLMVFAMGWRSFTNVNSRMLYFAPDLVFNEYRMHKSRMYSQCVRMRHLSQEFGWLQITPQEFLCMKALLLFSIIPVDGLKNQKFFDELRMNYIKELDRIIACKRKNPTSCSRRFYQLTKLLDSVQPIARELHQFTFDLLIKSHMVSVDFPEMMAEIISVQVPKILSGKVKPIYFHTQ

PC-3 [2] = assay: Effect on in Maspin expression in human PC3 cells deficient in wild type androgen receptor at 2.5 uM by luciferase reporter gene assay; type: functional, cell-based
Method in brief: (§1)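 PC-3 cells were transfected with maspin-luc, with or without cotransfected AR. Cells were exposed to DMSO vehicle or compound at 2.5 and 5 μM. Luciferase activity was measured in triplicate.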

[3] = biological target: T1, Androgen receptor (Homo sapiens); assay: Antagonist activity at androgen receptor in human PC3 cells assessed as increase in Maspin promoter activity at 5 uM by luciferase reporter gene assay; type: functional, cell-based; conditions: PC-3
Method in brief: as §1

[4] = biological target: T1, Androgen receptor (Homo sapiens); assay: Antagonist activity at androgen receptor in human LNCaP cells assessed as reduction in DHT-induced PSA expression by luciferase reporter gene assay; type: functional, cell-based
Method in brief: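 LNCaP cells carrying a PSA-luc reporter were treated with compound at 1 and 2.5 μM in the presence of 1 nM DHT. Fold suppression was calculated relative to 1 nM DHT alone. Run in triplicate.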

[5] = system: T2, Androgen receptor (Homo sapiens), P10275 [W742C]; assay: Antagonist activity at androgen receptor W741C mutant expressed in human PC3 cells assessed as reduction in DHT-induced receptor transactivation at 0.1 to 1 uM by luciferase reporter gene assay; type: functional, cell-based; conditions: PC-3
T2 sequence (whole entry): T1 sequence (whole entry) with W742C
Method in brief: (§2)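 Full-length wild-type or mutant AR plasmid transiently transfected into PC-3 cells with MMTV-luc and Renilla luciferase reporters. Cells treated with DMSO vehicle or compound at 0.1 and 1 μM, alone or with 0.1 nM DHT. Luciferase read as relative luciferase units. Run in triplicate.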

PC-3 [6] = assay: Agonist activity at androgen receptor T887A mutant expressed in human PC3 cells assessed as stimulation of receptor transactivation at 0.1 to 1 uM by luciferase reporter gene assay; type: functional, cell-based
Method in brief: as §2

[7] = biological target: T1, Androgen receptor (Homo sapiens); assay: Antagonist activity at androgen receptor expressed in human PC3 cells assessed as reduction in DHT-induced receptor transactivation at 0.1 to 1 uM by luciferase reporter gene assay; type: functional, cell-based; conditions: PC-3
Method in brief: as §2

CWR22R = assay: Cytotoxicity against human 22Rv1 cells incubated for 72 hrs by MTT assay; type: functional, cell-based; conditions: 22Rv1, 72 h
Method in brief: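 MTT assay run across a panel of prostate cancer cell lines.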

In the case of `Cc1coc2c1C(=O)C(=O)c1c-2ccc2c1CCCC2(C)C` [TANSHINONE IIA], the Activity [1] is reported as “Dose-dependent effect”, the Activity (PC-3 [2]) is reported as “inactive” and the Activity [3] is reported as “Active”. For the same molecule, the Activity [4] was “Dose-dependent effect”, the Activity [5] was “Active” and the Activity (PC-3 [6]) was “inactive”. For the same molecule, the Activity [7] was “Active” and the IC50 (CWR22R) was 6.7 µM.
